Active and inactive are the calls of the source. The calls are words filed in the database; no cut-off is given here.
Legend:
Danio rerio [1] = species: Danio rerio; assay: Antiangiogenic activity in fli-1:enhanced GFP expressing transgenic zebrafish embryo assessed as inhibition of neovacularisation at 5 uM after 24 hrs relative to control; type: functional
Procedure, shortened: (§1)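 fli-1:EGFP transgenic zebrafish embryos sorted at about 6 hpf (6 per well), exposed in embryo water to compound at 5–40 μM for 24 h. Then anesthetized with 0.05% 2-phenoxyethanol, photographed and quantified.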

HUVEC [2] = assay: Antimigratory activity against human HUVEC cells at 20 uM after 24 hrs by wound-healing assay; type: functional, cell-based
Procedure, shortened: (§2)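 HUVEC monolayers grown overnight to confluence on 0.1% gelatin, scratched with pipet tips, washed, then kept in serum-free DMEM with compound (20 or 40 μM) for 24 h at 37 °C, 5% CO2; control serum-free DMEM. Migrated cells counted manually from images at 0 and 24 h, three random fields; three independent experiments, mean ± SE.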

Danio rerio [3] = species: Danio rerio; assay: Antiangiogenic activity in fli-1:enhanced GFP expressing transgenic zebrafish embryo assessed as inhibition of neovacularisation at 20 uM after 24 hrs relative to control; type: functional; procedure, shortened: as §1
[4] = Antiproliferative activity against mouse LL/2 cells after 24 hrs by MTT assay; type: functional, cell-based; conditions: Lewis lung carcinoma
Procedure, shortened: (§3)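 Cells (5 × 10^3/well) kept at 37 °C, 5% CO2 and treated with varied compound concentrations for 24 h. MTT given for a further 3 h, precipitate dissolved in DMSO, absorbance taken at 570 nm. IC50 calculated from percentage growth relative to untreated control.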

HUVEC [5] = assay: Antiangiogenic activity against human HUVEC cells assessed as inhibition of tube formation at 20 uM after 12 hrs by matrigel-based assay; type: functional
Procedure, shortened: (§4)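 HUVECs (1 × 10^4) in DMEM with compound (20 μM) plated on Matrigel that had set at 37 °C for 45 min; controls got DMEM alone. After 12 h at 37 °C, capillary networks were photographed and intact tubes counted in five random regions. Inhibition expressed as percentage of control.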

Danio rerio [6] = species: Danio rerio; assay: Antiangiogenic activity in fli-1:enhanced GFP expressing transgenic zebrafish embryo assessed as inhibition of neovacularisation at 40 uM after 24 hrs relative to control; type: functional; procedure, shortened: as §1
Danio rerio [7] = species: Danio rerio; assay: Antiangiogenic activity in fli-1:enhanced GFP expressing transgenic zebrafish embryo assessed as inhibition of neovacularisation at 10 uM after 24 hrs relative to control; type: functional; procedure, shortened: as §1
HepG2 = assay: Antiproliferative activity against human HepG2 cells after 24 hrs by MTT assay; type: functional, cell-based; conditions: HepG2, 24 h; procedure, shortened: as §3
A549 = assay: Antiproliferative activity against human A549 cells after 24 hrs by MTT assay; type: functional, cell-based; conditions: A549, 24 h; procedure, shortened: as §3
HUVEC [8] = assay: Antiproliferative activity against human HUVEC cells after 24 hrs by MTT assay; type: functional, cell-based
Procedure, shortened: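 Primary HUVECs grown on gelatin in M-199 with 20% FBS, 10 ng/mL bFGF, 2 ng/mL VEGF, 5% CO2, 37 °C. Cells (5 × 10^3/well) exposed to a range of compound concentrations for 24 h. MTT added for 3 h, formazan dissolved in DMSO, absorbance read at 570 nm. IC50 from percentage growth versus untreated control.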

HUVEC [9] = assay: Antimigratory activity against human HUVEC cells assessed as migration rate at 40 uM after 24 hrs by wound-healing assay relative to control; type: functional; procedure, shortened: as §2
HUVEC [10] = assay: Antimigratory activity against human HUVEC cells after 24 hrs by wound-healing assay relative to honokiol; type: functional; procedure, shortened: as §2
Danio rerio [11] = species: Danio rerio; assay: Antiangiogenic activity in fli-1:enhanced GFP expressing transgenic zebrafish embryo assessed as inhibition of intersomitic vessel sprouts after 48 hrs; type: functional, organism-based
Procedure, shortened: (§5)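 Transgenic fli-1:EGFP zebrafish embryos (GFP across endothelium) sorted at about 6 hpf, 6 per well, with dead or unhealthy ones removed. Compound (10, 20, 40 μM) added to embryo water (0.2 g/L instant ocean salt) from 6 hpf for 48 h. Embryos then anesthetized in 0.05% 2-phenoxyethanol, imaged, and intersomitic and dorsal longitudinal anastomotic vessel sprouts assessed.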

HUVEC [12] = assay: Antiangiogenic activity against human HUVEC cells assessed as inhibition of tube formation at 20 uM after 12 hrs by matrigel-based assay relative to honokiol; type: functional; procedure, shortened: as §4
Danio rerio [13] = species: Danio rerio; assay: Antiangiogenic activity in fli-1:enhanced GFP expressing transgenic zebrafish embryo assessed as inhibition of dorsal longitudinal anastomic vessel sprouts after 48 hrs; type: functional, organism-based; procedure, shortened: as §5

| Compound | inhibition (INH) (Danio rerio [1]) | Activity (HUVEC [2]) | inhibition (INH) (Danio rerio [3]) | IC50 [4] | inhibition at 20 µM (HUVEC [5]) | inhibition (INH) (Danio rerio [6]) | inhibition (INH) (Danio rerio [7]) | IC50 (HepG2) | IC50 (A549) | IC50 (HUVEC [8]) | Migration rate relative to control (HUVEC [9]) | fold change (FC) (HUVEC [10]) | inhibition (Danio rerio [11]) | fold change (FC) (HUVEC [12]) | inhibition (Danio rerio [13]) |
| --- | --- | --- | --- | --- | --- | --- | --- | --- | --- | --- | --- | --- | --- | --- | --- |
| C=CCc1cc(C=O)c(OC)c(-c2ccc(O)c(CC=C)c2)c1 | <25% | Active | 25% | 20.4 µM | 82.5% | 25% | <25% | 20.9 µM | 28.6 µM | 32.5 µM | 63.2% | – | – | – | – |
| C=CCc1cc(C=O)c(O)c(-c2ccc(O)c(CC=C)c2)c1 | <25% | Active | 25% | 65.3 µM | 41.2% | – | 25% | 32.9 µM | 43.6 µM | 46.2 µM | 34.2% | – | – | – | – |
| C=CCc1ccc(O)c(-c2ccc(O)c(CC=C)c2)c1 [HONOKIOL] | <25% | Active | 50% | 65.4 µM | 51.4% | – | 25% | – | – | 52.6 µM | 38.5% | – | – | – | – |
| C=CCc1cc(C=O)c(O)c(-c2cc(C=O)c(O)c(CC=C)c2)c1 | <25% | Active | 50% | 21.7 µM | 21.3% | – | 25% | 10.7 µM | 30.2 µM | 15.1 µM | 21.2% | 1.5 | Dose-dependent effect | 2.5 | Dose-dependent effect |
| C=CCc1ccc(O)c(-c2ccc(OC)c(CC=C)c2)c1 [METHYLHONOKIOL] | <25% | Active | 25% | 68.8 µM | 34.9% | 25% | <25% | 55.3 µM | – | 55.8 µM | 54.2% | – | – | – | – |
